According to ChEMBL document CHEMBL2412990, “Synthesis and pharmacological evaluation of new N-phenylpiperazine derivatives designed as homologues of the antipsychotic lead compound LASSBio-579” (Eur J Med Chem, 2013):

What follows are compounds tested against T1, Alpha-1B adrenergic receptor (Rattus norvegicus, UniProt P15823) (assay: Displacement of [3H]-[…] from alpha1B adrenoreceptor in rat liver membranes after 45 mins by liquid scintillation counting).
T1 sequence (P15823 whole entry): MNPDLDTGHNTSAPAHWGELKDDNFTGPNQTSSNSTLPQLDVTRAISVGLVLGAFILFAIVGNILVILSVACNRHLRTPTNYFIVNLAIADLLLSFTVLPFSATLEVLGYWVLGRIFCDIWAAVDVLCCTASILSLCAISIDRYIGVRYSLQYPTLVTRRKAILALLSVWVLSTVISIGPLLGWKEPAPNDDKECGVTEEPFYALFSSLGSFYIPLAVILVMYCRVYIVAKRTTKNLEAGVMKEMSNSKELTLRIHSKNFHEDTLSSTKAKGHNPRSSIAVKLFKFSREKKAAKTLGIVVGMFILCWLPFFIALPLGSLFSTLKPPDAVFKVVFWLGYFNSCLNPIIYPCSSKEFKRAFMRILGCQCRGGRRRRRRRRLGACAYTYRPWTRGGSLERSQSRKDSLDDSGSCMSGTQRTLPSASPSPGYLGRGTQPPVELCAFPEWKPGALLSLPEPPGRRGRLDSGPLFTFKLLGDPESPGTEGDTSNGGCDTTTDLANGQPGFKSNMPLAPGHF
Format: cell membranes, Membrane
Compound Clc1ccc(-n2cc(COCCN3CCN(c4ccccc4)CC3)cn2)cc1 has a Ki of 850 nM. With Clc1ccc(-n2cc(COCCCN3CCN(c4ccccc4)CC3)cn2)cc1 the Ki was 400 nM. Clc1ccc(-n2cc(CCCN3CCN(c4ccccc4)CC3)cn2)cc1 showed a Ki of 700 nM. In the case of Clc1ccc(-n2cc(CN3CCN(c4ccccc4)CC3)cn2)cc1, the Ki is reported as 2600 nM. Compound Clc1ccc(-n2cc(CCCCCN3CCN(c4ccccc4)CC3)cn2)cc1 has a Ki of 380 nM. Clc1ccc(-n2cc(CCCCN3CCN(c4ccccc4)CC3)cn2)cc1 was tested, and the Ki was 570 nM.

What follows are compounds tested against D(2) dopamine receptor (Rattus norvegicus, UniProt P61169) (assay: Displacement of [3H]-YM-09151-2 from D2 receptor in rat brain striatal membranes after 60 mins by liquid scintillation counting).
D(2) dopamine receptor, sequence (P61169 whole entry): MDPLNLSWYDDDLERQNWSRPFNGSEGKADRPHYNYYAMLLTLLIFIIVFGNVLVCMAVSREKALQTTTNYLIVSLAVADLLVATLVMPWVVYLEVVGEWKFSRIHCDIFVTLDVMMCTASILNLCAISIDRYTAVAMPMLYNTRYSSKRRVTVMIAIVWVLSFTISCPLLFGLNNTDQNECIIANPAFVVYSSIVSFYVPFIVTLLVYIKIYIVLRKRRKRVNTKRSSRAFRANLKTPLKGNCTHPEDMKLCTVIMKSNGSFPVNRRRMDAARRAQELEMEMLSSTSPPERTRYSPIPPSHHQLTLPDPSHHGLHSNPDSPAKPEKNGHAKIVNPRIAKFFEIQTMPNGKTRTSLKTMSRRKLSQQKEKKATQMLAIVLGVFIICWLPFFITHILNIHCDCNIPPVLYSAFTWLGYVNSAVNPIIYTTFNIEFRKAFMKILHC
Format: cell membranes, Membrane
Clc1ccc(-n2cc(COCCN3CCN(c4ccccc4)CC3)cn2)cc1 gave a Ki of 1900 nM. Clc1ccc(-n2cc(COCCCN3CCN(c4ccccc4)CC3)cn2)cc1 showed a Ki of 790 nM. For Clc1ccc(-n2cc(CCCN3CCN(c4ccccc4)CC3)cn2)cc1, the Ki was 680 nM. Compound Clc1ccc(-n2cc(CN3CCN(c4ccccc4)CC3)cn2)cc1 has a Ki of 390 nM. With Clc1ccc(-n2cc(CCCCCN3CCN(c4ccccc4)CC3)cn2)cc1 the Ki was 490 nM. For Clc1ccc(-n2cc(CCCCN3CCN(c4ccccc4)CC3)cn2)cc1, the Ki was 250 nM.

What follows are compounds tested against T2, 5-hydroxytryptamine receptor 1A (Rattus norvegicus, UniProt P19327) (assay: Displacement of [3H]-8-OH-DPAT from 5HT1A receptor in rat brain hippocampal membranes after 15 mins by liquid scintillation counting).
T2 sequence (P19327 whole entry): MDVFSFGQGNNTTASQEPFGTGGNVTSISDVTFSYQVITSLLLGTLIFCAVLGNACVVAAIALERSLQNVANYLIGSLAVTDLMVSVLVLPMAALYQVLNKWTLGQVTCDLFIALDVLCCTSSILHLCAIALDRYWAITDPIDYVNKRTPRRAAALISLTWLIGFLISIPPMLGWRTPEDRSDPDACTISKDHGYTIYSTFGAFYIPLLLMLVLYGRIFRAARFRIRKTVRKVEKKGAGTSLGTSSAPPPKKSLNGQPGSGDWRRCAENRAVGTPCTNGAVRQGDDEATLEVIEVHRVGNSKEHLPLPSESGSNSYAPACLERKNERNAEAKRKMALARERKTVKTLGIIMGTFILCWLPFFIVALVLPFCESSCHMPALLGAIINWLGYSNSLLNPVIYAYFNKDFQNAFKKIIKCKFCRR
Format: cell membranes, Membrane
Method in brief: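 Hippocampal membranes, 40 µg protein, incubated with 1 nM [3H]-8-OH-DPAT at 37 °C for 15 min under yellow light. Buffer was 50 mM Tris-HCl pH 7.4 with 1 mM CaCl2, 1 mM MnCl2 and pargyline. Filters were soaked in 0.5% polyethyleneimine. IC50 came from nonlinear regression fitted with one or two sites. Ki by Cheng-Prusoff, using Kd from saturation experiments.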
Clc1ccc(-n2cc(COCCN3CCN(c4ccccc4)CC3)cn2)cc1 was tested, and the Ki was 110 nM. Compound Clc1ccc(-n2cc(COCCCN3CCN(c4ccccc4)CC3)cn2)cc1 has a Ki of 310 nM. In the case of Clc1ccc(-n2cc(CCCN3CCN(c4ccccc4)CC3)cn2)cc1, the Ki is reported as 180 nM. Clc1ccc(-n2cc(CN3CCN(c4ccccc4)CC3)cn2)cc1 gave a Ki of 220 nM. Clc1ccc(-n2cc(CCCCCN3CCN(c4ccccc4)CC3)cn2)cc1 showed a Ki of 160 nM. Compound Clc1ccc(-n2cc(CCCCN3CCN(c4ccccc4)CC3)cn2)cc1 has a Ki of 90 nM.

Each compound was assayed against T3, D(4) dopamine receptor (Homo sapiens, UniProt P21917) (assay: Displacement of [3H]-YM-09151-2 from human D4 receptor after 120 mins by liquid scintillation counting).
T3 sequence (P21917 whole entry): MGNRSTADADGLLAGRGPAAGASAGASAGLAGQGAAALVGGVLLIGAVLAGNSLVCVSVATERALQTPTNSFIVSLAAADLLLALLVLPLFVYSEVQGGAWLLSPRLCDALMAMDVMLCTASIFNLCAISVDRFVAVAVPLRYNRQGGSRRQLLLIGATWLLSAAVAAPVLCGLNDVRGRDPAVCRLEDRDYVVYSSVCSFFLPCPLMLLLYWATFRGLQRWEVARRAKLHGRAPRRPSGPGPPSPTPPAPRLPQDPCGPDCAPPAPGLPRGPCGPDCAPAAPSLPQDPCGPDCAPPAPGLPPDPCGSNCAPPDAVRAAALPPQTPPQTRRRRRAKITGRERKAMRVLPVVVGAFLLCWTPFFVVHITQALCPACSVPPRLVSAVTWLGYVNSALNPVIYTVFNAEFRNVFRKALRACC
Compound Clc1ccc(-n2cc(COCCN3CCN(c4ccccc4)CC3)cn2)cc1 has a Ki of 100 nM. Work on Clc1ccc(-n2cc(COCCCN3CCN(c4ccccc4)CC3)cn2)cc1 yielded a Ki of 1500 nM. Clc1ccc(-n2cc(CCCN3CCN(c4ccccc4)CC3)cn2)cc1 showed a Ki of 330 nM. With Clc1ccc(-n2cc(CN3CCN(c4ccccc4)CC3)cn2)cc1 the Ki was 180 nM. Clc1ccc(-n2cc(CCCCCN3CCN(c4ccccc4)CC3)cn2)cc1 was tested, and the Ki was 1180 nM. With Clc1ccc(-n2cc(CCCCN3CCN(c4ccccc4)CC3)cn2)cc1 the Ki was 800 nM.
